Measurements reported in ChEMBL document CHEMBL3085741, “Structure-activity relationships and molecular modeling of sphingosine kinase inhibitors” (J Med Chem, 2013).
Activity calls are given as the source filed them. The rule behind the calls is not given here.

Columns and labels:
[1] = target: T1, Sphingosine kinase 2 (Homo sapiens) (UniProt Q9NRA0); assay: Inhibition of sphingosine kinase 2 (unknown origin) using sphingosine as substrate at 50 uM after 30 mins relative to control in presence of [gamma32P]-ATP
T1 sequence (whole entry): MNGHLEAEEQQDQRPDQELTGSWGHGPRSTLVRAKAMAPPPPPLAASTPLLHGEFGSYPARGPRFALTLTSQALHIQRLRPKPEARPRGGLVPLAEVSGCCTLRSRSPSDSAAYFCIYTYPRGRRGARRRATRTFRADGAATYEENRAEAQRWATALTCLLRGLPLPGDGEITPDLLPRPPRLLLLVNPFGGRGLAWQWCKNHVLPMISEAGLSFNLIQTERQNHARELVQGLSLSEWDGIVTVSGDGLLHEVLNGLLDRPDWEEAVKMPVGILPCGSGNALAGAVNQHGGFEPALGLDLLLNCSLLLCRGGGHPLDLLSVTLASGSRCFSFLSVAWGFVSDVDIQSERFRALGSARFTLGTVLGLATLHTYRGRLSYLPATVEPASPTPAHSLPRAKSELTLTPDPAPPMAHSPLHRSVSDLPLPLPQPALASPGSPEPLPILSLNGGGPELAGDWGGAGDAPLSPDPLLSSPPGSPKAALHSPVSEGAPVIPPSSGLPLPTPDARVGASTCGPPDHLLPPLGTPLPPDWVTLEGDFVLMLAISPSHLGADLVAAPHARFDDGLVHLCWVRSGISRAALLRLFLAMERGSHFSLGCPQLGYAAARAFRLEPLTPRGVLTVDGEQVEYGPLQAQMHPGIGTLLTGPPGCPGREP

Sphingosine kinase 1 [2] = target: T2, Sphingosine kinase 1 (Homo sapiens, UniProt Q9NYA1); assay: Inhibition of recombinant sphingosine kinase 1 (unknown origin) expressed in HEK293 cells using sphingosine as substrate at 50 uM after 30 mins relative to control in presence of [gamma32P]-ATP
T2 sequence (Q9NYA1 whole entry): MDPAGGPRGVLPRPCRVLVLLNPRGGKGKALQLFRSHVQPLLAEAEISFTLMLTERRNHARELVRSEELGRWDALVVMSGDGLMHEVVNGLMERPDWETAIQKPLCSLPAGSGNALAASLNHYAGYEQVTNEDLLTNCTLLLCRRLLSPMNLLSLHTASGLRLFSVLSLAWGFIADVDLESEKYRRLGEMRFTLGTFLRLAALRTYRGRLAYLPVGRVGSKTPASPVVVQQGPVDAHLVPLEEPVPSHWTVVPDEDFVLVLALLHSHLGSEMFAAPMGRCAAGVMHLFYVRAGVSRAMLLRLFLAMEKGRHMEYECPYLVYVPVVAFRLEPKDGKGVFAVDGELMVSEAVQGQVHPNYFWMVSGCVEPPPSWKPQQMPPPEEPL
In short: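 Single-point inhibitor test at 50 μM with 250 μM ATP. […] Activity is reported as % of control, where control (100%) is activity with sphingosine alone. n = 3, mean ± SD.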

Sphingosine kinase 1 [3] = target: T2, Sphingosine kinase 1; assay: Inhibition of recombinant sphingosine kinase 1 (unknown origin) expressed in HEK293 cells using sphingosine as substrate after 30 mins in presence of [gamma32P]-ATP
Sphingosine kinase 2 = target: T3, Sphingosine kinase 2 (Homo sapiens, UniProt Q9NRA0); assay: (§1) Inhibition of sphingosine kinase 2 (unknown origin) using sphingosine as substrate after 30 mins in presence of [gamma32P]-ATP
T3 sequence (Q9NRA0 whole entry): T1 sequence (whole entry)
In short: (§2)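 Results are given as % of the sphingosine-only control, and IC50 was derived from the curve. n = 3, ± SD.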

[4] = target: T1, Sphingosine kinase 2 (Homo sapiens); assay: as §1; in short: as §2
[5] = target: T1, Sphingosine kinase 2 (Homo sapiens); assay: Activity at sphingosine kinase 2 (unknown origin) at 50 uM after 30 mins in presence of [gamma32P]-ATP
Sphingosine kinase 1 [6] = target: T2, Sphingosine kinase 1; assay: Inhibition of recombinant sphingosine kinase 1 (unknown origin) expressed in HEK293 cells using sphingosine as substrate at 100 uM after 30 mins relative to control in presence of [gamma32P]-ATP
[7] = 100 uM, in the assay text read “at 100 uM” for “at 50 uM”

Structure (SMILES)	inhibition (Sphingosine kinase 1 [2])	also measured
CCCCCCCCc1ccc(CCc2ccc[n+](C)c2)cc1	inactive	inhibition ([1]; 50 uM): inactive
CCCCCc1cn(-c2ccc(CCN3CCCCC3)cc2)nn1	inactive	
CCCCc1cn(-c2ccc(CCN3CCCCC3)cc2)nn1	inactive	
CCCCCCCCc1ccc(CCN2CCC[C@@H]2CO)cc1		IC50 (Sphingosine kinase 1 [3]): 2.2 µM; inhibition (Sphingosine kinase 1 [3]): Dose-dependent effect; IC50 (Sphingosine kinase 2): 5.2 µM; inhibition [4]: Dose-dependent effect
CCCCCCCCc1ccc(CCN2CCC(F)CC2)cc1	inactive	
CCCCCCCCc1ccc(CCN2CCC(N)CC2)cc1		IC50 (Sphingosine kinase 1 [3]): 16.9 µM; inhibition (Sphingosine kinase 1 [3]): Dose-dependent effect
CCCCCCCCc1ccc(CCN2CCC(=O)CC2)cc1		inhibition ([1]; 50 uM): Active
CCCCCCCCc1cn(-c2ccc(CCO)cc2)nn1	inactive	
CCCCCCCCc1ccc(CCN2CCC[C@H]2CO)cc1		inhibition [1, 7]: 45.7%; Activity [5]: Active; inhibition (Sphingosine kinase 1 [6]): 72.2%
CCCCCCCCc1ccc(CCN2CCC(OC)CC2)cc1	inactive	
CCCCCCCCc1ccc(CCN2CC[C@H](O)C2)cc1	Active	
CCCCCCCCc1cn(-c2ccc(CC[N+]3(C)CCCCC3)cc2)nn1	inactive	inhibition ([1]; 50 uM): inactive
CCCCCCCCc1ccc(CCN2CC[C@@H](O)C2)cc1	Active	
Cc1ccc(CCN2CCC[C@@H]2CO)cc1	inactive	
CCCCCCCCCCCCc1ccc(CCN2CCC[C@@H]2CO)cc1		IC50 (Sphingosine kinase 1 [3]): 5.3 µM; inhibition (Sphingosine kinase 1 [3]): Dose-dependent effect; IC50 (Sphingosine kinase 2): 5 µM; inhibition [4]: Dose-dependent effect
Cc1ccc(CCN2CCC(N)CC2)cc1	inactive	
CCCCCCCCc1cn(-c2ccc(O)cc2)nn1	inactive	
CCCCc1cn(-c2ccc(CC[N+]3(C)CCCCC3)cc2)nn1	inactive	inhibition ([1]; 50 uM): inactive
Cc1ccc(CCN2CCC(O)CC2)cc1	inactive	
CCCCCCCCCCCCc1ccc(CCN2CCC[C@H]2CO)cc1		inhibition [1, 7]: 49.7%; Activity [5]: Active; inhibition (Sphingosine kinase 1 [6]): 49.9%
CCCCc1cn(-c2ccc(CCN3CCC(O)CC3)cc2)nn1	inactive	
CCCCCCCCc1ccc(-n2cc(-c3cccnc3)nn2)cc1	inactive	
CCCCCCCCc1cn(-c2ccc(CCN3CCCCC3)cc2)nn1	inactive	
CCCCCCCCc1ccc(CCc2cccnc2)cc1	inactive	
Cc1ccc(CCN2CCC(N=[N+]=[N-])CC2)cc1	inactive	
CCCCCc1cn(-c2ccc(CC[N+]3(C)CCCCC3)cc2)nn1	inactive	inhibition ([1]; 50 uM): inactive

More lines, main results first:

inhibition (Sphingosine kinase 1 [2])	Structure (SMILES)	also measured
inactive	CCCCCCCCc1ccc(C[n+]2ccc(N3CCC(C)CC3)cc2)cc1	inhibition ([1]; 50 uM): Active
inactive	CCCCCCCCCCCCc1ccc(C(=O)N2CCC[C@@H]2CO)cc1	
Active	CCCCCCCCc1ccc(CCCCN2CCC(O)CC2)cc1	
Active	CCCCCCCCc1ccc(CN2CCC(O)CC2)cc1	
inactive	CCCCCc1cn(-c2ccc(CCN3CCC(O)CC3)cc2)nn1	
inactive	CCCCCCCCCCCCc1ccc(C(=O)N2CCC[C@H]2CO)cc1	
inactive	CCCCCCCCCCCCc1ccc(CCN2CCC(N)CC2)cc1	
Active	CCCCCCCCc1cn(-c2ccc(CCN3CCC(O)CC3)cc2)nn1	
inactive	CCCCCCCCc1ccc(C(=O)Nc2ccc(CCO)cc2)cc1	
inactive	CCCCCCCCc1ccc(C(=O)NCc2ccncc2)cc1	
inactive	CCCCCCCCCCCCc1ccc(C(=O)N2CCC(O)CC2)cc1	
inactive	CCCCCCCCc1ccc(C(=O)N2CCC(O)CC2)cc1	
inactive	CCCCCCCCc1ccc(CCN2CCC(N=[N+]=[N-])CC2)cc1	
Active	CCCCCCCCc1ccc(CCCN2CCC(O)CC2)cc1	
inactive	CCCCCCCCc1ccc(C(=O)Nc2ccc(O)cc2)cc1	
